Measurements published in PMC2857138 (The Journal of Biological Chemistry, 2010).

Experiments:
Type in all cases: biochemical
IP3R2 [1] = biological target: IP3R2 (Mus musculus, UniProt Q9Z329, G1969A/G1971A/G1974A); assay: Ca2+ release from stores of permeabilized DT40-ΔATPB cells
Summary of the method: (§1)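 DT40 cells lacking all endogenous IP3R genes were stably transfected with the IP3R construct and selected with G418 (2 mg/ml). Intracellular stores were loaded with Mag-fluo-4, and cells were permeabilized with saponin (10 μg/ml) at 20 °C in cytosol-like medium (free Ca²⁺ 220 nM, pH 7.0). After MgATP (1.5 mM) loading reached steady state, IP3 was added with thapsigargin (1 μM). Release was expressed as a fraction of ionomycin (1 μM) release.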

IP3R3 = IP3R3 (Rattus norvegicus, UniProt Q63269); assay: Ca2+ release from stores of permeabilized DT40 cells
IP3R2 [2] = biological target: IP3R2 (Mus musculus, UniProt Q9Z329); assay: Ca2+ release from stores of permeabilized DT40 cells
Summary of the method: as §1

Chain of IP3R2 (Mus musculus, UniProt Q9Z329, G1969A/G1971A/G1974A) (Q9Z329 whole entry G1969A/G1971A/G1974A): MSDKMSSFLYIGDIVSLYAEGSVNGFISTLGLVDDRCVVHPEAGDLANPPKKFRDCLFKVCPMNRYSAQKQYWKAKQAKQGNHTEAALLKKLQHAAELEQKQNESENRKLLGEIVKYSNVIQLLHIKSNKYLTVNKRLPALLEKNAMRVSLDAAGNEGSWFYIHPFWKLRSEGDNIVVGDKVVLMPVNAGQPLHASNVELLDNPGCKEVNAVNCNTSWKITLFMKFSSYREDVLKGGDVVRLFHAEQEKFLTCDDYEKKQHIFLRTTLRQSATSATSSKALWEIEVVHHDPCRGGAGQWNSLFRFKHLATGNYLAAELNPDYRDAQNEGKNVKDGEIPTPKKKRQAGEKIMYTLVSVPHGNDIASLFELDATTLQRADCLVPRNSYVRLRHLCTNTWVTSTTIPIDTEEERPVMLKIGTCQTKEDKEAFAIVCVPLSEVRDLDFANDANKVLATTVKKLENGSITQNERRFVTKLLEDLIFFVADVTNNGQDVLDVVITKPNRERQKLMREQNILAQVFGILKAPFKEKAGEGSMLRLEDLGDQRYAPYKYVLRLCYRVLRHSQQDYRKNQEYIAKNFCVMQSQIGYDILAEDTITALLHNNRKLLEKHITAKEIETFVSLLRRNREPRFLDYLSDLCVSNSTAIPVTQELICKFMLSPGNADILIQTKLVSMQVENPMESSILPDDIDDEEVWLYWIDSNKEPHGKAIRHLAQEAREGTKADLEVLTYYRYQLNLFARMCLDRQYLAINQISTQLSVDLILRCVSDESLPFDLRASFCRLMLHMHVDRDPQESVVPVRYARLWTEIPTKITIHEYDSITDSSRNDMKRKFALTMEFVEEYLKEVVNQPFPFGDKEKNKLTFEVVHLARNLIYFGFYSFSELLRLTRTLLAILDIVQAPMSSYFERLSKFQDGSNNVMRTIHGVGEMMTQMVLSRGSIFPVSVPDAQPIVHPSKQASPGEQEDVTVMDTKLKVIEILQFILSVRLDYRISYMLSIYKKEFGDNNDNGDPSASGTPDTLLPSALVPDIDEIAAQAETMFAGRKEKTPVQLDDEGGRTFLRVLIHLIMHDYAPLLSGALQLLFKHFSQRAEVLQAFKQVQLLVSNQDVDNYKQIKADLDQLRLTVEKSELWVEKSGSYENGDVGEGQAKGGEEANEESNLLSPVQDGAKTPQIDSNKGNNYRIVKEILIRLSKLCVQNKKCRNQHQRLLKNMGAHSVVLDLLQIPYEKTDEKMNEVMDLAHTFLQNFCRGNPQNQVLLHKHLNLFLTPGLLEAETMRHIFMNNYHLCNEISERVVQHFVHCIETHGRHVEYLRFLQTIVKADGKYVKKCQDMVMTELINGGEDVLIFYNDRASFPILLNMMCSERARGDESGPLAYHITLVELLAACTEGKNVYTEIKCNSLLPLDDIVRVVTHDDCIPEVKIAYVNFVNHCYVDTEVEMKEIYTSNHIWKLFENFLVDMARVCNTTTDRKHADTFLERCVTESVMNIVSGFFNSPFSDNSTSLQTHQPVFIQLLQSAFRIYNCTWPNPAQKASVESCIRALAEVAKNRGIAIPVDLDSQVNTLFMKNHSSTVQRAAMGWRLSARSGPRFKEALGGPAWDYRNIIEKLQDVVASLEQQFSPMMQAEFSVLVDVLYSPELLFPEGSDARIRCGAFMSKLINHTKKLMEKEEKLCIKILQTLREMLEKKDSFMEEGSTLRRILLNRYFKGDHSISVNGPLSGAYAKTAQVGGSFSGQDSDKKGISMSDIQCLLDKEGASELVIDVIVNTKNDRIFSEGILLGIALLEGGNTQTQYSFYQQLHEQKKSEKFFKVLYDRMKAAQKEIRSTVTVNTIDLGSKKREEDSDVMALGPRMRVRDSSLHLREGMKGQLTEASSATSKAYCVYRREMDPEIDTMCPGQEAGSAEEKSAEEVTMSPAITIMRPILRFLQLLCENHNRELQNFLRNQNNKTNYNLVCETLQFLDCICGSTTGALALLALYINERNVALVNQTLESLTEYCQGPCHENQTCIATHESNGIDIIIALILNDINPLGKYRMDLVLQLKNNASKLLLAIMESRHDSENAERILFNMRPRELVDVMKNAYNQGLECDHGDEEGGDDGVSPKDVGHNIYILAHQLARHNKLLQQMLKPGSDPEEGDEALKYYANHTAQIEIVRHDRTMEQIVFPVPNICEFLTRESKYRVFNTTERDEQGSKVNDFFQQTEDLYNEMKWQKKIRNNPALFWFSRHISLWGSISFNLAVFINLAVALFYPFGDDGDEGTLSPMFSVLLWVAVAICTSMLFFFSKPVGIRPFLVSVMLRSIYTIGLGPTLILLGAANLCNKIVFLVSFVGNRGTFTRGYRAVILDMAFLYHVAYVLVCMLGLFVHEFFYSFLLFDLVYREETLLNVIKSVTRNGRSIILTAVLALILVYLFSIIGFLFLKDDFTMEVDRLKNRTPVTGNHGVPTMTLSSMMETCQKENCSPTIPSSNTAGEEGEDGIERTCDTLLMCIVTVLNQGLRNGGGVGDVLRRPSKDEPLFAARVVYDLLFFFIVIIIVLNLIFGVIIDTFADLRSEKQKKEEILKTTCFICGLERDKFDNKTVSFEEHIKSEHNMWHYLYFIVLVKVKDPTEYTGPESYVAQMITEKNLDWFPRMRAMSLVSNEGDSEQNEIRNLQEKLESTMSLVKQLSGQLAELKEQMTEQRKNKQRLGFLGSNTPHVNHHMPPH

EC50 (IP3R2 [1]): 246 ± 17 nM
EC50 (IP3R3): 255 ± 9 nM
EC50 (IP3R2 [2]): 74 ± 10 nM
Compound: O=P(O)(O)O[C@@H]1[C@H](O)[C@H](O)[C@@H](OP(=O)(O)O)[C@H](OP(=O)(O)O)[C@H]1O [IP3]
